For 40 compounds, cytotoxicity results are on record in ChEMBL document CHEMBL4513216, “Probing the Open Global Health Chemical Diversity Library for Multistage-Active Starting Points for Next-Generation Antimalarials” (ACS Infect Dis, 2020).

The data set can be described thus: Toxicity liver stage against HepG2, at 10uM. Conditions: human, HepG2-A16-CD81EGFP cells; read-out: INHIBITION
Also on record: test concentration 10 uM, cell line HepG2-A16-CD81EGFP. The class given is cell-based. The gist of the method:
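Uninfected HepG2-A16-CD81EGFP cells, 3 × 10^3 per well, 1536-well, plated on prespotted compound at 10 μM final, parasite-free screening media added to match infected plates; puromycin 10 μM positive, DMSO 0.5% negative; run in parallel with 48 h PbLuc assay at 37 °C, 5% CO2; viability by CellTiter-Glo luminescence, normalized to controls.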
Consider `CCN(CC)CCNC(=O)CCc1c(C)nn(-c2ccc(Cl)cc2)c1C`, for which the cytotoxicity at 10 µM is -5.93%.

As to `COc1cn(CC(N)=O)c(CSc2nccc(C)n2)cc1=O`, the cytotoxicity at 10 µM is -12.1%. As for `N#Cc1cccnc1OC1CCN(S(=O)(=O)c2ccc(F)c(Cl)c2)CC1`, the cytotoxicity at 10 µM amounted to 6.27%. For the compound `Cc1nc(N(C)C)nc(C)c1NC(=O)c1ccccc1F`, the cytotoxicity at 10 µM stood at 41.7%. As to `CC(=O)NCc1noc2c1CN(Cc1ccsc1)CC2`, the cytotoxicity at 10 µM was -3.21%. Regarding `Cc1cc(=O)n(CC(=O)NC(C)C)c(Nc2ccc(F)c(C)c2)n1`, the cytotoxicity at 10 µM worked out at 7.97%.

As to `CC(=O)Cn1nc(-c2ccccc2F)ccc1=O`, the cytotoxicity at 10 µM was determined as 0.477%. Turning to `Cc1ccc(C)c(-c2csc(N)c2C#N)c1`, the cytotoxicity at 10 µM is 5.47%.

With `CC(C)CN1CCN(C(=O)c2[nH]nnc2Nc2ccccc2F)CC1`, the cytotoxicity at 10 µM was found to be 18.7%.

Consider `Cc1cnc(Nc2cccc(C3CCCN3Cc3cn(C)nc3C)n2)s1` (stereo not given), for which the cytotoxicity at 10 µM amounted to 13.2%. As for `O=C(c1cncs1)N1CCC(Cc2cnc3[nH]ccc3c2)CC1`, the cytotoxicity at 10 µM was -3.94%. For the compound `Cc1ccccc1-c1cncc(C2CCN(C3CCOCC3)CC2)n1`, the cytotoxicity at 10 µM was -2.81%.

For the compound `Cc1cc(C(=O)NCC(F)(F)F)c2c(C3CCNCC3)noc2n1`, the cytotoxicity at 10 µM was 10.4%. As for `CC(C)COc1cncc(NCc2nnc3ccccn23)n1`, the figure is 13.1%; as for `CC(Cc1cccc(Cl)c1)NC(=O)NCc1ncnn1C` (stereo not given), 8.52%; as for `Cc1cnn(C2CCCN(C(=O)c3cc[nH]n3)C2)c1` (stereo not given), -18.3%. For `Cc1nc(C)c(S(=O)(=O)NC(=O)c2ccoc2)s1` the value was -6.91%; for `CSc1cc2c(cc1NC(=O)NCCn1ccnc1)OCCO2`, -8.28%. For the compound `CN(Cc1ccccc1)CC(C)(C)NC(=O)c1cnccn1`, the cytotoxicity at 10 µM is 6.95%.

Regarding `Cc1cccc(C(C)NCC2CCS(=O)(=O)CC2)c1` (stereo not given), the cytotoxicity at 10 µM was -2.67%.

Consider `Cc1noc(OCc2ccc(C#N)cc2)n1`, for which the cytotoxicity at 10 µM is -10.2%. For `CCc1noc(C(C)SCCS(C)(=O)=O)n1` (stereo not given) the value was 5.5%; for `CN1CCN(c2ccccc2NC(=O)NCCc2ccccc2)CC1`, -4.63%; for `Cc1ncc2c(n1)CCCC2NC(=O)c1ccccc1Cn1cncn1` (stereo not given), -24.4%. Turning to `CC(C)CC(C)N(C)C(=O)CCn1cccn1` (stereo not given), the cytotoxicity at 10 µM turned out to be 0.395%. As to `Cn1ccnc1C(=O)NC[C@@H]1OC[C@H]2CN(S(C)(=O)=O)CC[C@H]21`, the cytotoxicity at 10 µM is -99.3%. Take `Cc1nc2c(c(NCCc3nccs3)n1)CCN(CC1CC1)CC2`: the cytotoxicity at 10 µM was -1.38%. For `CSc1ccc(CN2CCC(CCC(=O)Nc3ccccc3)CC2)cc1`, the cytotoxicity at 10 µM came out at 6.8%. As for `CC(=O)N[C@H]1CN(S(=O)(=O)N(C)Cc2ccccc2)C[C@@H]1C1CC1`, the figure is -144%. Consider `CN(C)CCCNC(=O)c1ccc(N(C)S(C)(=O)=O)cc1Cl`, for which the cytotoxicity at 10 µM was -6.3%. With `COCC1(C(=O)N[C@H]2CN(c3nnc(C)s3)C[C@@H]2C2CC2)CCC1`, the cytotoxicity at 10 µM is -129%. `NCC(=O)N1CCCC1c1ccc(C(=O)NCc2ccoc2)s1` (stereo not given): the cytotoxicity at 10 µM worked out at 1.68%. As for `CCN(Cc1ccccc1)C(=O)CN1CCCC(Cn2cncn2)C1` (stereo not given), the cytotoxicity at 10 µM stood at 0.421%. In the case of `Cc1cnn(CC2CN(c3ncnc4ccccc34)CCO2)c1` (stereo not given), the cytotoxicity at 10 µM is 6.57%.

Consider `COCC1CC2(CCN(c3ccccn3)CC2)CN1C(C)C` (stereo not given), for which the cytotoxicity at 10 µM was -110%. `c1csc(CN2CCO[C@@H]3CN(C4CCOCC4)C[C@@H]3C2)c1`: the cytotoxicity at 10 µM is -157%.

As for `Cc1csc(CN2CCC[C@]3(C[C@@H](Oc4ccccn4)CO3)C2)n1`, the cytotoxicity at 10 µM is -141%. For the compound `COc1ccccc1CN1CC[C@H]2C[C@H](C(=O)N3CCCC3)O[C@H]2C1`, the cytotoxicity at 10 µM was -2.24%. As for `CN(C)C(=O)CC1CC2(CCN(Cc3ccsc3)CC2)c2ccccc21` (stereo not given), the figure is 1.13%; as for `c1ccc(CNCC2Cn3nnc(-c4ccncc4)c3CO2)nc1` (stereo not given), -1.99%.
